# ChEMBL document CHEMBL1123346, “Pyrimidinones. 3. N-substituted 6-phenylpyrimidinones and pyrimidinediones with diuretic/hypotensive and antiinflammatory activity” (J Med Chem, 1986)
# Assays:
# Rattus norvegicus [1] = assay: Blood pressure change in rats after oral administration of 50 mg/kg dose after 4 hours; assay type: functional
# How it was run: (§1)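 Restrained female Sprague–Dawley rats with indwelling aortic cannulas exteriorized at the nape; direct arterial pressure via transducer, mean pressure by electrical integration of phasic pressure. Readings before and 4 and 24 h after oral dosing (carboxymethylcellulose suspension, 10 mL/kg). Value is change in mean arterial pressure, averaged over two animals.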
# Rattus norvegicus [2] = species: Rattus norvegicus; assay: Diuretic activity in rats; assay type: functional, Urine
# How it was run: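 Male rats (~160 g) fasted 24 h, water withheld 1.5 h, both withheld during test. Gavage 25 mL/kg 0.9% saline with 0.5% carboxymethylcellulose containing compound at 40 mg/kg; urine collected 5 h in metabolism cages. Two-stage test, T/C urine volume per stage; active if product of stage T/Cs ≥3.34.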
# Rattus norvegicus [3] = assay: Blood pressure change in rats after oral administration of 50 mg/kg dose after 24 hours; assay type: functional; how it was run: as §1
# Rattus norvegicus [4] = assay: Inhibition of RPAR administered perorally at 100 mg/kg dose; assay type: functional; details: route oral
# How it was run: (§2)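 Male Wistar rats (180-200 g), 5-10/group, dosed orally (water with Tween-80 suspension) 1 h before iv sensitization with 1 mg bovine serum albumin; 24-h fasted. 60 min later subplantar challenge with 200 µg anti-BSA in left hindpaw. Paw swelling by mercury displacement plethysmography at 2 h post-challenge.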
# Rattus norvegicus [5] = assay: Inhibition of RPAR administered perorally at 50 mg/kg dose; assay type: functional; details: route oral; how it was run: as §2
# Rattus norvegicus [6] = assay: Inhibition of RPAR administered perorally at 25 mg/kg dose; assay type: functional; details: route oral; how it was run: as §2
# [7] = Sodium salt excretion in conscious rat at the dose of 10 mg/kg expressed as urinary excretion in treated rats/urinary excretion in control rats; assay type: ADME, organism-based, Urine; design: dose 10 mg/kg; details: in vivo
# How it was run: (§3)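 Male rats (~160 g) fasted 24 h, water withheld 1.5 h; oral gavage of compound (0.3-100 mg/kg) in 25 mL/kg saline with 0.5% carboxymethylcellulose; 5 h urine collection in metabolism cages. Urine volume, Na+ and K+ (flame photometry) expressed as treated/control excretion ratio.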
# [8] = Potassium salt excretion in conscious rat at the dose of 1.0 mg/kg expressed as urinary excretion in treated rats/urinary excretion in control rats; assay type: ADME, organism-based, Urine; design: dose 1 mg/kg; details: in vivo; how it was run: as §3
# [9] = Sodium salt excretion in conscious rat at the dose of 1.0 mg/kg expressed as urinary excretion in treated rats/urinary excretion in control rats; assay type: ADME, organism-based, Urine; design: dose 1 mg/kg; details: in vivo; how it was run: as §3
# [10] = Sodium salt excretion in conscious rat at the dose of 0.3 mg/kg expressed as urinary excretion in treated rats/urinary excretion in control rats; assay type: ADME, organism-based, Urine; design: dose 0.3 mg/kg; details: in vivo; how it was run: as §3
# Rattus norvegicus [11] = assay: Compound was tested for urinary volume excretion in conscious rat at the dose of 10 mg/kg expressed as urinary excretion in treated rats/urinary excretion in control rats; assay type: ADME, organism-based, Urine; design: dose 10 mg/kg; details: in vivo; how it was run: as §3
# Rattus norvegicus [12] = assay: Compound was tested for urinary volume excretion in conscious rat at the dose of 3.0 mg/kg expressed as urinary excretion in treated rats/urinary excretion in control rats; assay type: ADME, organism-based, Urine; design: dose 3 mg/kg; details: in vivo; how it was run: as §3
# [13] = Potassium salt excretion in conscious rat at the dose of 3.0 mg/kg expressed as urinary excretion in treated rats/urinary excretion in control rats; assay type: ADME, organism-based, Urine; design: dose 3 mg/kg; details: in vivo; how it was run: as §3
# [14] = Potassium salt excretion in conscious rat at the dose of 0.3 mg/kg expressed as urinary excretion in treated rats/urinary excretion in control rats; assay type: ADME, organism-based, Urine; design: dose 0.3 mg/kg; details: in vivo; how it was run: as §3
# [15] = Sodium salt excretion in conscious rat at the dose of 30 mg/kg expressed as urinary excretion in treated rats/urinary excretion in control rats; assay type: ADME, organism-based, Urine; design: dose 30 mg/kg; details: in vivo; how it was run: as §3
# Rattus norvegicus [16] = assay: Compound was tested for urinary volume excretion in conscious rat at the dose of 1.0 mg/kg expressed as urinary excretion in treated rats/urinary excretion in control rats; assay type: ADME, organism-based, Urine; design: dose 1 mg/kg; details: in vivo; how it was run: as §3
# [17] = Potassium salt excretion in conscious rat at the dose of 10 mg/kg expressed as urinary excretion in treated rats/urinary excretion in control rats; assay type: ADME, organism-based, Urine; design: dose 10 mg/kg; details: in vivo; how it was run: as §3
# [18] = Potassium salt excretion in conscious rat at the dose of 100 mg/kg expressed as urinary excretion in treated rats/urinary excretion in control rats; assay type: ADME, organism-based, Urine; design: dose 100 mg/kg; details: in vivo; how it was run: as §3
# [19] = Sodium salt excretion in conscious rat at the dose of 100 mg/kg expressed as urinary excretion in treated rats/urinary excretion in control rats; assay type: ADME, organism-based, Urine; design: dose 100 mg/kg; details: in vivo; how it was run: as §3
# [20] = Potassium salt excretion in conscious rat at the dose of 30 mg/kg expressed as urinary excretion in treated rats/urinary excretion in control rats; assay type: ADME, organism-based, Urine; design: dose 30 mg/kg; details: in vivo; how it was run: as §3
# [21] = Sodium salt excretion in conscious rat at the dose of 3.0 mg/kg expressed as urinary excretion in treated rats/urinary excretion in control rats; assay type: ADME, organism-based, Urine; design: dose 3 mg/kg; details: in vivo; how it was run: as §3
# Rattus norvegicus [22] = assay: Compound was tested for urinary volume excretion in conscious rat at the dose of 30 mg/kg expressed as urinary excretion in treated rats/urinary excretion in control rats; assay type: ADME, organism-based, Urine; design: dose 30 mg/kg; details: in vivo; how it was run: as §3
# Rattus norvegicus [23] = assay: Compound was tested for urinary volume excretion in conscious rat at the dose of 100 mg/kg expressed as urinary excretion in treated rats/urinary excretion in control rats; assay type: ADME, organism-based, Urine; design: dose 100 mg/kg; details: in vivo; how it was run: as §3
# Rattus norvegicus [24] = assay: Compound was tested for urinary volume excretion in conscious rat at the dose of 0.3 mg/kg expressed as urinary excretion in treated rats/urinary excretion in control rats; assay type: ADME, organism-based, Urine; design: dose 0.3 mg/kg; details: in vivo; how it was run: as §3
smiles,measurement,setting,value
C=CCn1c(N)nc(-c2ccccc2)c(I)c1=O,MABP change,Rattus norvegicus [1],-6 mmHg
same,Diuretic activity,Rattus norvegicus [2],5.09
same,MABP change,Rattus norvegicus [3],-10 mmHg
N=C(N)NCCN1CCCCCCC1 [GUANETHIDINE],MABP change,Rattus norvegicus [1],-16 mmHg
same,MABP change,Rattus norvegicus [3],9 mmHg
Nc1nc(=O)c(Br)c(-c2ccccc2)n1O,MABP change,Rattus norvegicus [1],6 mmHg
same,MABP change,Rattus norvegicus [3],-1 mmHg
CNc1nc(O)c(Br)c(-c2ccccc2)n1,inhibition in vivo at 100 mg/kg,Rattus norvegicus [4],82%
same,inhibition in vivo at 50 mg/kg,Rattus norvegicus [5],78%
same,inhibition in vivo at 25 mg/kg,Rattus norvegicus [6],42%
Oc1nc(O)c(I)c(-c2ccccc2)n1,MABP change,Rattus norvegicus [1],7 mmHg
same,inhibition in vivo at 100 mg/kg,Rattus norvegicus [4],48%
same,Diuretic activity,Rattus norvegicus [2],5.43
same,MABP change,Rattus norvegicus [3],11 mmHg
same,inhibition in vivo at 50 mg/kg,Rattus norvegicus [5],41%
Nc1nc(O)c(I)c(-c2ccccc2)n1,MABP change,Rattus norvegicus [1],-7 mmHg
same,inhibition in vivo at 100 mg/kg,Rattus norvegicus [4],8%
same,MABP change,Rattus norvegicus [3],-12 mmHg
same,inhibition in vivo at 50 mg/kg,Rattus norvegicus [5],3%
CC(=O)Nc1nc(O)c(I)c(-c2ccccc2)n1,MABP change,Rattus norvegicus [1],3 mmHg
same,MABP change,Rattus norvegicus [3],9 mmHg
Cn1c(-c2ccccc2)c(Br)c(=O)n(C)c1=O,inhibition in vivo at 100 mg/kg,Rattus norvegicus [4],59%
same,inhibition in vivo at 50 mg/kg,Rattus norvegicus [5],36%
Cn1c(-c2ccccc2)c(Cl)c(=O)[nH]c1=O,Na+ excretion,[7],1.1
same,K+ excretion,[8],1.2
same,Na+ excretion,[9],1.1
same,Na+ excretion,[10],1.1
same,Urinary volume,Rattus norvegicus [11],1.1
same,MABP change,Rattus norvegicus [1],2 mmHg
same,Urinary volume,Rattus norvegicus [12],0.8
same,K+ excretion,[13],1.1
same,K+ excretion,[14],0.9
same,Na+ excretion,[15],1.6
same,Urinary volume,Rattus norvegicus [16],0.9
same,K+ excretion,[17],1.3
same,K+ excretion,[18],1.9
same,Diuretic activity,Rattus norvegicus [2],3.49
same,Na+ excretion,[19],1.6
same,K+ excretion,[20],1.7
same,Na+ excretion,[21],0.9
same,Urinary volume,Rattus norvegicus [22],1.6
same,Urinary volume,Rattus norvegicus [23],1.6
same,Urinary volume,Rattus norvegicus [24],0.9
same,MABP change,Rattus norvegicus [3],2 mmHg
Oc1nc(O)c(Br)c(-c2ccccc2)n1,Na+ excretion,[7],1.2
same,K+ excretion,[8],1
same,Na+ excretion,[9],1.2
same,Na+ excretion,[10],1.2
same,Urinary volume,Rattus norvegicus [11],1.2
same,MABP change,Rattus norvegicus [1],6 mmHg
same,Urinary volume,Rattus norvegicus [12],1.1
same,K+ excretion,[13],1
same,K+ excretion,[14],1
same,Na+ excretion,[15],1.4
same,Urinary volume,Rattus norvegicus [16],1
same,K+ excretion,[17],0.9
same,inhibition in vivo at 100 mg/kg,Rattus norvegicus [4],58%
same,K+ excretion,[18],1.8
same,Diuretic activity,Rattus norvegicus [2],3.53
same,Na+ excretion,[19],1.9
same,K+ excretion,[20],1.2
same,Na+ excretion,[21],1
same,Urinary volume,Rattus norvegicus [22],1.5
same,Urinary volume,Rattus norvegicus [23],2.1
same,Urinary volume,Rattus norvegicus [24],0.9
same,MABP change,Rattus norvegicus [3],5 mmHg
same,inhibition in vivo at 50 mg/kg,Rattus norvegicus [5],46%
Cn1c(=O)[nH]c(-c2ccccc2)c(Br)c1=O,MABP change,Rattus norvegicus [1],-1 mmHg
same,MABP change,Rattus norvegicus [3],6 mmHg
CN(C)c1nc(O)c(I)c(-c2ccccc2)n1,MABP change,Rattus norvegicus [1],1 mmHg
same,MABP change,Rattus norvegicus [3],2 mmHg
CC(=O)Nc1nc(O)c(Br)c(-c2ccccc2)n1,MABP change,Rattus norvegicus [1],4 mmHg
same,MABP change,Rattus norvegicus [3],1 mmHg
